# Assay outcomes: PubChem BioAssay, several laboratories
# L major viab: Leishmania major promastigote growth inhibition. 200,000 compounds, 9% hits. inhibition, % at 10 µM. Leishmania major promastigotes, resazurin fluorescence viability; in the data active = inhibition above about 50%;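 also: promastigotes grown with compound for 44 hours at 28 °C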
# PMI act hi M6P: activators of human phosphomannose isomerase at near-saturating mannose 6-phosphate | coupled PMI enzyme assay, resazurin fluorescence, 20 min; active compounds read high; 1 = untreated enzyme, 0 = substrate-free blank | P34949 | activation factor at 20 µM | 190,000 compounds, 0.34% hits;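 active = activation factor of 2 or more at 20 µM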
#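 Technique: Diaphorase-driven resazurin-to-resorufin fluorescence, excitation 544, emission 590 nm | Assay system: Human PMI in coupled enzyme assay | Times: Enzyme reaction with compound 20 min at room temperature | Medium: HEPES-buffered pH 7.4 with magnesium and detergent | Reagent: Mannose-6-phosphate 1.0 mM (near-saturating) plus 0.22 mM NADP+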
# PMI activator: increases human mannose-6-phosphate isomerase activity. AID 1214. purified human PMI, coupled resazurin fluorescence, 20 min; active compounds read high; 1 = vehicle control, 0 substrate-free wells. 190,000 compounds, 0.005% hits. activation factor at 20 µM. P34949;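 active = activation factor of 2 or more at 20 µM, relative to plate controls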
# Rad51 HR inh: blocks human Rad51 in homologous recombination | inhibition, % at 10 µM | AID 1385 | Q06609 | hRad51 DNA strand exchange, fluorescence dequenching | 200,000 compounds, 0.085% hits;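 active = inhibition above 40% at the single screening dose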;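 also: 0% = DMSO control wells and 100% = blanks with heterologous ssDNA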
# Target sequence (Q06609 whole entry, looked up): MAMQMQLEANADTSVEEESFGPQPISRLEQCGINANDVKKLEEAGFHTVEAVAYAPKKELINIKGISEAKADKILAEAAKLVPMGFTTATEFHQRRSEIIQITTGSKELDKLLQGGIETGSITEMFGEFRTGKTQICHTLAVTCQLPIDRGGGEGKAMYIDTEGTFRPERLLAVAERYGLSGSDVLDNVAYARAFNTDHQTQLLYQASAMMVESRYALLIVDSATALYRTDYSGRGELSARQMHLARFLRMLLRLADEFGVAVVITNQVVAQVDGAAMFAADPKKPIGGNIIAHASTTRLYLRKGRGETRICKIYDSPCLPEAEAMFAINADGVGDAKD
#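 material = hRad51 filaments on single-stranded DNA | reagent = Donor/quencher-labelled 47-bp dsDNA substrate | compound = 10 µM final, single point | schedule = strand-exchange reaction 15 min at room temperature | measured by = fluorescein emission 520 nm, excitation 485 nm | read-out basis = % inhibition versus plate control and blank means | benchmarks = plate controls and plate blanks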
# WT yeast gro inh: growth inhibition of WT yeast, mitochondrial fusion screen; mitochondrial fusion phenotypic screen, WT strain; inhibition, % at 10 µM; 190,000 compounds, 2.1% hits; in the data active = inhibition above about 58%; tested in S. cerevisiae
# Calpain2 inh: blocks pig calpain II enzyme activity. purified calpain II, fluorogenic peptide substrate, 30 min. inhibition, % at 16 µM. 220,000 compounds, 0.37% hits;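 active = inhibition above about 50%, limit read from the data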
# The depositor's hits bear a star; i = inactive; / = not tested or not shown. In the library only some 9.8% were active in any assay of this set; here they are far more common.
SMILES,L major viab,PMI act hi M6P,PMI activator,Rad51 HR inh,WT yeast gro inh,Calpain2 inh
COc1cc(C(c2c(C)[nH]n(-c3ccccc3)c2=O)c2c(C)[nH]n(-c3ccccc3)c2=O)cc(OC)c1OC,95.0*,1.1,1.2,/,1.7,12.1
CCCCc1nc(N2CCNCC2)c(C#N)c2c1CSC(C)(C)C2,97.2*,0.9,1,/,0.7,-30.9
CCOC(=O)C1=C(N)OC2=C(C(=O)CCC2)C12C(=O)N1c3c(ccc(C)c32)C(C)=CC1(C)C (stereo not given),78.7*,0.9,0.9,3.8,4.1,-24.1
N/C(=N\[N+](=O)[O-])N/N=C/c1ccc(O)cc1,-0.5,1,1,-1.2,-7.4,16.0
CCN1C[C@]2(CO)CC[C@H](OC)[C@@]34C5C[C@H]6[C@H](OC)C5[C@](O)(C[C@H]6OC)[C@@](O)(C(OC)C23)[C@@H]14 (stereo not given in full),/,/,/,0.9,/,/
COc1cccc(CNC2CN3CCC2CC3)c1OC (stereo not given),-2.1,1.2,1.1,1.6,-3.4,-2.8
Cc1ccccc1C1=NCC(=O)N(CC(=O)NCc2ccco2)c2sc3c(c21)CCCC3,92.8*,1,0.8,-2.2,7.9,-17.2
O=C(c1ccc(Cl)cc1)C1CCCN(Cc2ccc3nonc3c2)C1 (stereo not given),84.7*,0.9,0.9,18.4,55.7,16.4
CSc1ccc(C(=O)C2CCCN(Cc3cnc(SC)nc3)C2)cc1 (stereo not given),93.7*,1,0.9,1.2,33.8,32.3
CC(C)OC(=O)c1c(N)n(CC2CCCO2)c2nc3ccccc3nc12 (stereo not given),52.4*,0.8,0.8,0.0,1.0,i
Cc1cccc(NP(=O)(Oc2ccccc2F)Oc2ccccc2F)c1,56.8*,0.8,0.7,/,57.6,29.1
COc1ccc(CC2(CCc3ccncc3)C(=O)NC(=O)NC2=O)cc1OC,-3.4,0.9,1,-5.2,-3.0,-20.4
CCN(CC)c1ccc(/C=C2\C(=O)NC(=S)N(C)C2=O)o1,/,/,/,/,/,3.9
O=C(c1cc(F)ccc1F)C1CCCN(CCCc2ccccc2)C1 (stereo not given),82.2*,0.9,0.9,/,12.5,4.8
O=C(c1ccc(Cl)cc1)C1CCCN(Cc2cccc3cccnc23)C1 (stereo not given),82.8*,1,1,-1.0,11.6,22.5
CCCCn1c(=O)c(C(=O)Nc2nc3ccccc3[nH]2)c(O)c2ccccc21,/,0.9,0.8,/,/,/
COC/C=C1\CN2C3C[C@@H]1[C@H]1COC4=Nc5cc(OC)c(OC)c(OC)c5[C@@]43C[C@@H]12,/,/,/,2.1,/,/
O=C(COc1ccc(Cl)cc1)N1CCN(Cc2ccccc2)CC1,39.2,1.1,1,-10.2,-15.0,-24.2
CCN(CC)c1ccc(/C=C/[N+](=O)[O-])cc1,68.8*,0.9,1,-359.0,38.3,-4.8
Nc1nonc1C(=O)N/N=C/c1ccc([N+](=O)[O-])o1,83.5*,0.8,1.3,12.2,-2.1,-191.5
O=C(c1cccc2ccccc12)C1CCCN(C2CCC2)C1 (stereo not given),73.6*,0.9,0.8,19.2,3.8,-7.8
Cc1ccsc1C(=O)C1CCCN(Cc2c(C)nn(C(C)C)c2C)C1 (stereo not given),10.8,1,1.1,/,16.7,5.0
CC(=O)NNC(=O)CN1C(=O)CN=C(c2ccccc2)c2cc(Br)ccc21,12.6,0.9,1.1,0.1,-5.2,4.8
C=C(C=O)CC1CC(O)[C@]2(C)OC3CC4OC5C[C@]6(C)O[C@]7(C)CCC8OC9C[C@]%10(C)OC%11C(C)=CC(=O)OC%11CC%10OC9C[C@@H](C)C8OC7CC6O[C@]5(C)CC5OC5C4OC3CC2O1 (stereo not given in full),100.5*,0.8,0.8,3.1,81.9*,-22.4
O=C(O)[C@H]1NC[C@H]2C[C@H]21,-1.1,1,1,/,14.4,-5.5
SMILES,L major viab,PMI act hi M6P,PMI activator,Rad51 HR inh,WT yeast gro inh,Calpain2 inh
COc1ccccc1CCNC1CCC(C)CC1 (stereo not given),76.7*,0.9,0.9,3.1,-1.3,-0.7
CCn1c(O)c(C=NCCN2CCOCC2)c(=O)[nH]c1=S,/,/,/,2.8,/,11.0
CC(C)(C)NC(=S)/N=C(\N)N[N+](=O)[O-],-6.5,1.1,1.1,3.2,-2.4,33.6
O=c1c2ccccc2nc(-c2ccc(-c3ccccc3)cc2)n1-c1ccncc1,72.8*,0.7,0.7,-5.8,2.3,4.2
CCC(C)C1N=C(c2ccccc2)c2cc(Cl)ccc2N(CC(=O)NCc2ccco2)C1=O (stereo not given),4.3,0.9,1,-3.2,11.2,-4.7
CCOC(=O)c1ccc(N2C(=O)CC(N3CC=C(c4ccc(F)cc4)CC3)C2=O)cc1 (stereo not given),1.0,2*,1.6,0.2,2.5,-66.9
CCN(CC)CCNC(=O)c1c(O)c2ccccc2n(Cc2ccccc2)c1=O,89.5*,0.9,1,-11.7,5.2,-5.5
C=Cn1ccnc1P(O)(=S)c1nc(C)c(CCOC(C)=O)s1 (stereo not given),-7.9,1.1,1,36.8,-5.7,25.1
COC(=O)C(O)(c1ccc(N(C)C(=O)OC(C)C)cc1)C(F)(F)F (stereo not given),91.8*,1,1,-2.8,-13.2,-13.4
COc1ccc(-c2cc(=NCCC(=O)O)c3cc(C)ccc3o2)cc1,61.5*,1,1,-27.2,-6.3,i
Cn1c(O)c(C=NC2CCN(Cc3ccccc3)CC2)c(=O)[nH]c1=O,/,/,/,-7.0,/,-2.5
O=c1[nH]c(=S)n(CCC2=CCCCC2)c(O)c1/C=N/Nc1ccccc1,/,/,/,-0.9,/,-14.6
C=CCn1c(O)c(C(C)=NCCN2CCN(C(=S)NC)CC2)c(=O)[nH]c1=O,/,/,/,/,/,-19.8
O=c1[nH]c2ccccc2c(=O)n1-c1ccc(Cl)cc1Cl,-3.9,0.9,1,/,4.0,-15.1
O=C1N[C@@H](Cc2ccccc2)C(=O)N2[C@H]1C[C@H]1c3ccccc3N(OOSc3ccccc3)[C@H]12,/,/,/,-13.8,/,/
O=c1[nH]c(=O)n(-c2ccccc2)c(O)c1N=Nc1ccc(Br)cc1,0.9,1,1,5.5,-0.9,2.3
Cc1ccc(-c2nc3ccccc3c(=O)n2-c2ccncc2)cc1,-3.5,0.7,0.9,-3.3,-11.6,3.5
O=c1[nH]c(=S)n(CCC2=CCCCC2)c(O)c1C=NC1CCN(Cc2ccccc2)CC1,41.2,1,0.9,-6.0,78.1*,-3.9
C=CCn1c(O)c(C(CC)=NCc2ccco2)c(=O)[nH]c1=O,/,/,/,/,/,-12.4
CSC(=Nc1ccccc1)c1c(O)n(C)c(=O)n(C)c1=O,-4.5,2.2*,1.7,-6.2,11.3,-11.2
CCOc1ccc(-c2cc(C)[n+](CCO)c(-c3ccc(OCC)cc3)c2)cc1,99.1*,1,1,10.1,-5.5,i
COc1nc(C)nc(NC(=O)NS(=O)(=O)c2ccccc2Cl)n1,/,/,/,4.9,/,/
